# Test results: publication PMC6287576 (International Journal for Parasitology: Drugs and Drug …, 2018)
# Structures can show the parent of a compound that is named as a salt.
# What was measured:
# [1] = tested on: recombinant A. suum N-AChR; settings: ref Zheng et al., 2017; cited from earlier work
# [2] = biological target: T1, P. equorum N-AChR (ACR-16) (Parascaris equorum, UniProt A0A3S9VMQ8); test: Two-electrode voltage-clamp, Peq-N-AChR in Xenopus oocytes; format: cell-based; settings: for Hill slope: Peq N-AChR; for current elicited by perfusion: Peq-N-AChR, 100 μM
# T1 sequence (A0A3S9VMQ8 25-504): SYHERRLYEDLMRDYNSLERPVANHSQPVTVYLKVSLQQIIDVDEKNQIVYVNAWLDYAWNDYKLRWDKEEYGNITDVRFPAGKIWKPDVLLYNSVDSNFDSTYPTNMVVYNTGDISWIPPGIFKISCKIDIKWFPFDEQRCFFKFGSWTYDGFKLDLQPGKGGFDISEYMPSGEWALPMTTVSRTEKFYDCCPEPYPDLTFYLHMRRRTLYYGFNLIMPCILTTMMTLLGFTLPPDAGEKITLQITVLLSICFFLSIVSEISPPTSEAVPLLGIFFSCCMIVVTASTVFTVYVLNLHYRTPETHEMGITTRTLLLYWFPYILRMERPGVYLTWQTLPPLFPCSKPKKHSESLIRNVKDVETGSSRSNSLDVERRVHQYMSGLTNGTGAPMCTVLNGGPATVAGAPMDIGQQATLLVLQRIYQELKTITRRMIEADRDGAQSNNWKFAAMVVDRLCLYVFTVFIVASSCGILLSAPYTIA
# [3] = biological target: T2, C. elegans N-AChR (ACR-16) (Caenorhabditis elegans, UniProt P48180); test: Two-electrode voltage-clamp, Cel-N-AChR in Xenopus oocytes; format: cell-based; settings: for Hill slope: Cel N-AChR
# T2 sequence (P48180 20-498): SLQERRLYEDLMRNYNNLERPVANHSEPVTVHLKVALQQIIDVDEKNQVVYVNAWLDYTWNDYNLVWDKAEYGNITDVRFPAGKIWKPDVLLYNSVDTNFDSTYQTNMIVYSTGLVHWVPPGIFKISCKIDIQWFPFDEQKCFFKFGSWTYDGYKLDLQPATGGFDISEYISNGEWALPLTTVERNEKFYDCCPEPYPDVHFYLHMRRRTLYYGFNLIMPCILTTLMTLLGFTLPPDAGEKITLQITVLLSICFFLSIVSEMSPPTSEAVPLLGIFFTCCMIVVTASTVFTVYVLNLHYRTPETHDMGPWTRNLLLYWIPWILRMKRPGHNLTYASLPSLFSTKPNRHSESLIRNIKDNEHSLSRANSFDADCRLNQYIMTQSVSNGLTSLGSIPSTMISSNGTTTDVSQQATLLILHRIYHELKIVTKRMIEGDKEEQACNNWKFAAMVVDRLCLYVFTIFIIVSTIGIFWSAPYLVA
# [4] = tested on: C. elegans acr-16 (ok789) mutant lacking N-AChR; test: C. elegans paralysis assay, acr-16 mutant; set-up: species or system Caenorhabditis elegans; settings: agar plate containing 31 mM drug, 15-60 min
# [5] = tested on: H. contortus L3 larvae, anthelmintic-susceptible Weybridge isolate; test: Automated larval migration assay; settings: Haemonchus contortus, read-out: IC50 (L3 migration, ALMA)
# C. elegans L-AChR [6] = test: Two-electrode voltage-clamp, Cel-L-AChR in Xenopus oocytes; format: cell-based, Caenorhabditis elegans; settings: 100 μM
# H. contortus L-AChR-2 = test: Two-electrode voltage-clamp, Hco-L-AChR-2 in Xenopus oocytes; format: cell-based, Haemonchus contortus; settings: 100 μM
# [7] = tested on: C. elegans lev-8 (ok1519) mutant lacking L-AChR; test: C. elegans paralysis assay, lev-8 mutant; set-up: species or system Caenorhabditis elegans; settings: agar plate containing 31 mM drug, 15-60 min
# H. contortus L-AChR-1 = test: Two-electrode voltage-clamp, Hco-L-AChR-1 in Xenopus oocytes; format: cell-based, Haemonchus contortus; settings: 100 μM
# [8] = tested on: H. contortus L3 larvae, Lev/Pyr/Ivm multi-resistant Kokstad isolate; test: Automated larval migration assay; set-up: species or system Haemonchus contortus; settings: for IC50: Haemonchus contortus, read-out: IC50 (L3 migration, ALMA); for resistance factor between Kok and Wey: based on respective ALMA IC50 values
# [9] = tested on: C. elegans Bristol N2 (wild type); test: C. elegans paralysis assay, N2; set-up: species or system Caenorhabditis elegans; settings: agar plate containing 31 mM drug, 15-60 min
# C. elegans L-AChR [10] = settings: recombinant C. elegans L-AChR in Xenopus oocytes; ref Boulin et al., 2008; cited from earlier work
# [11] = tested on: H. contortus Kokstad isolate (eggs); test: Egg hatch assay, Kokstad isolate; set-up: species or system Haemonchus contortus; settings: triplicate
# Procedure, shortened: (§1)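 Benzimidazole test compound applied to eggs of each sheep-passaged isolate to establish benzimidazole susceptibility or resistance status. Method followed a published egg hatch protocol. ED50 reported in μg/ml, from triplicate tests.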
# [12] = tested on: H. contortus Weybridge isolate (eggs); test: Egg hatch assay, Weybridge isolate; set-up: species or system Haemonchus contortus; settings: triplicate
# Procedure, shortened: as §1
Compound,Hill slope [2],current elicited by perfusion [2],EC50 [3] [µM],Hill slope [3],"current elicited by perfusion ([3]; Cel-N-AChR, 100 μM)",effect on motility (paralysis) [4],IC50 [5] [µM],response of oocytes (C. elegans L-AChR [6]),response of oocytes (H. contortus L-AChR-2),effect on motility (paralysis) [7],response of oocytes (H. contortus L-AChR-1),IC50 [8] [µM],effect on motility (paralysis) [9],resistance factor between Kok and Wey [8],also measured
C#Cc1cncc([C@@H]2CCCCN2)c1 [(S)-5-ethynyl-anabasine],,,,,,,,,,,,,,,agonist potency [1]: higher agonist potency than other nicotine alkaloids
"CC(=O)OCC[N+](C)(C)C [Acetylcholine, Acetylcholine chloride]",2.0 ± 0.2,robust currents in the μA range,22 ± 1.2,2.1 ± 0.4,robust currents in the μA range,,,,,,,,,,
"c1cncc([C@@H]2CCCCN2)c1 [Anabasine, anabasine]",1.8 ± 0.2,very similar currents as for Nic,27.5 ± 0.9,2.4 ± 0.4,very similar currents as for Nic,significantly less sensitive,179 ± 7.9,failed to induce significant response,very small currents on few oocytes,affected,failed to induce significant response,141 ± 6.9,affected,,EC50 [2]: 1.7 ± 0.1 µM
"c1ccc([C@H]2CN3CCSC3=N2)cc1 [Levamisole, (−)-tetramisole hydrochloride]",,,,,,,1.14 ± 0.03,,,,,14 ± 0.35,,12.3,sensitivity of recombinant receptor (C. elegans L-AChR [10]): sensitive
"CN1CCC[C@H]1c1cccnc1 [Nicotine, (−)-nicotine hydrogen tartrate]",1.7 ± 0.2,,15.1 ± 1.3,2.2 ± 0.2,,significantly less sensitive,611 ± 55.1,failed to induce significant response,responded robustly,affected,failed to induce significant response,1170 ± 67.7,affected,,"EC50 [2]: 2.9 ± 0.5 µM; Emax at 100 µM ([2]; read-out: % of ACh response): 96.6 ± 9.2%; sensitivity of recombinant receptor (C. elegans L-AChR [10]): insensitive; % of ACh response ([3]; Cel-N-AChR, 100 μM): 79.5 ± 7.5%"
"CN1CCCN=C1/C=C/c1cccs1 [Pyrantel, pyrantel citrate]",,,,,,,0.77 ± 0.01,,,,,18.5 ± 1.32,,23.9,
"c1ccc2[nH]c(-c3cscn3)nc2c1 [TBZ, thiabendazole]",,,,,,,,,,,,,,,ED50 (egg hatch assay) [11]: 0.437 ± 0.205 µg/mL; ED50 (egg hatch assay) [12]: 0.024 ± 0.001 µg/mL
(±)-nornicotine,1.9 ± 0.3,very similar currents as for Nic,,2.7 ± 0.4,very similar currents as for Nic,significantly less sensitive,,failed to induce significant response,very small currents on few oocytes,affected,failed to induce significant response,,affected,,
ivermectin,,,,,,,,,,,,,,15.1,
